According to ChEMBL document CHEMBL1132478, “Design and synthesis of novel alpha(1)(a) adrenoceptor-selective antagonists. 3. Approaches to eliminate opioid agonist metabolites by using substituted phenylpiperazine side chains” (J Med Chem, 1999):
Where “and” joins values, the source holds several entries; their conditions need not be identical. Equal entries are not always repeated.

Experiments:
[1] = molecular target: T1, Alpha-1D adrenergic receptor (Homo sapiens, UniProt P25100); assay: In vitro binding affinity against Alpha-1D adrenergic receptor at recombinant human receptor.; conditions: in the assay text read “at recombinant human receptor” for “of human liver microsomes”
T1 sequence (P25100 whole entry): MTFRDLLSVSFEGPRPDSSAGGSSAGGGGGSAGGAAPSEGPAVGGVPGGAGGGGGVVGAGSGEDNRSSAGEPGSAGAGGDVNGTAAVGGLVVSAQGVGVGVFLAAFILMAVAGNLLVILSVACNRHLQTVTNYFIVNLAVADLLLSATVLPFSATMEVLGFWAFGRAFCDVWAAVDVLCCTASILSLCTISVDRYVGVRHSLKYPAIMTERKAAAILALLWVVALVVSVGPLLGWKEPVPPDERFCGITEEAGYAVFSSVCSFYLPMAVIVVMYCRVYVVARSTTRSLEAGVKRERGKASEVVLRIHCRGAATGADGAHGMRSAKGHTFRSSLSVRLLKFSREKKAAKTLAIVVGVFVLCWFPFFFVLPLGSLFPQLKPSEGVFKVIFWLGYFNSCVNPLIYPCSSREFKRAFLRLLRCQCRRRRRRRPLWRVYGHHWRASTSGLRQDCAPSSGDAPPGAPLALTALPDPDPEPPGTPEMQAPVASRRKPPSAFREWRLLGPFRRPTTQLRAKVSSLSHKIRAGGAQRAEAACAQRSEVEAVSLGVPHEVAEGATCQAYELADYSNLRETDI
Summary of the method: (§1)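 Radioligand displacement on membranes from cultured cells expressing recombinant human α1a, α1b or α1d adrenoceptors, using [³H]prazosin as radioligand; Ki values reported.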

[2] = molecular target: T2, Alpha-1B adrenergic receptor (Homo sapiens, UniProt P35368); assay: In vitro binding affinity against Alpha-1B adrenergic receptor at recombinant human receptor.
T2 sequence (P35368 whole entry): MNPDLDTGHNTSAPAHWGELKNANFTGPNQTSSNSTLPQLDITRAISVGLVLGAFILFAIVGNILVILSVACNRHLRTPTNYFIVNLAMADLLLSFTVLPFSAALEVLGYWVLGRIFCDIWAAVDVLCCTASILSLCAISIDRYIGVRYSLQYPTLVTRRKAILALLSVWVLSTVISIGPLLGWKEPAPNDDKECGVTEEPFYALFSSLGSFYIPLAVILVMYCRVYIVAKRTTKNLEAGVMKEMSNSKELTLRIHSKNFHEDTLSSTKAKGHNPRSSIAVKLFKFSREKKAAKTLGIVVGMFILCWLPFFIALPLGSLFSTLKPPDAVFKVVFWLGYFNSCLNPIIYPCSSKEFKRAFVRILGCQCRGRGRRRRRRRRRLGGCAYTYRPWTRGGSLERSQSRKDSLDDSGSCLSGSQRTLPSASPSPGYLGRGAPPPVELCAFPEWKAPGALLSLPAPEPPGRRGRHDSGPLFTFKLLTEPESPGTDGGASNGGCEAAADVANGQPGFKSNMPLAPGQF

[3] = Fold selectivity against alpha 1A adrenergic receptor over alpha 2A, 2B and 2C adrenergic receptors
Summary of the method: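 Ki ratio derived from radioligand displacement at recombinant human adrenoceptors: α1a with [³H]prazosin, and α2a, α2b and α2c with [³H]rauwolscine, on membranes from cultured cells.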

[4] = molecular target: T3, Alpha-1A adrenergic receptor (Homo sapiens, UniProt P35348); assay: In vitro binding affinity against Alpha-1A adrenergic receptor […].; summary of the method: as §1
T3 sequence (P35348 whole entry): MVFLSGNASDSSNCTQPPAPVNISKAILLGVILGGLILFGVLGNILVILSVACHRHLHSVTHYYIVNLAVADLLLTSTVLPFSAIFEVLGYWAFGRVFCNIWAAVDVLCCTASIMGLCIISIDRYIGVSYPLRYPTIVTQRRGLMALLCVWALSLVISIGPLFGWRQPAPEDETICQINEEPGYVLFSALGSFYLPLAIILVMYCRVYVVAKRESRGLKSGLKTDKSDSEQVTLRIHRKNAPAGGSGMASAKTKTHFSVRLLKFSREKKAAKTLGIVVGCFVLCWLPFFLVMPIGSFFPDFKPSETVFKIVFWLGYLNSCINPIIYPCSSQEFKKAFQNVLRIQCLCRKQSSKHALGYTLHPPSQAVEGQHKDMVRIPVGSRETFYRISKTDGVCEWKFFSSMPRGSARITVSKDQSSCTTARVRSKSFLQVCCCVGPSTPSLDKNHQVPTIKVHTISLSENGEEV

[5] = molecular target: T4, Alpha-1A adrenergic receptor (Rattus norvegicus) (UniProt P43140); assay: (§2) Binding affinity radioligand)
T4 sequence (whole entry): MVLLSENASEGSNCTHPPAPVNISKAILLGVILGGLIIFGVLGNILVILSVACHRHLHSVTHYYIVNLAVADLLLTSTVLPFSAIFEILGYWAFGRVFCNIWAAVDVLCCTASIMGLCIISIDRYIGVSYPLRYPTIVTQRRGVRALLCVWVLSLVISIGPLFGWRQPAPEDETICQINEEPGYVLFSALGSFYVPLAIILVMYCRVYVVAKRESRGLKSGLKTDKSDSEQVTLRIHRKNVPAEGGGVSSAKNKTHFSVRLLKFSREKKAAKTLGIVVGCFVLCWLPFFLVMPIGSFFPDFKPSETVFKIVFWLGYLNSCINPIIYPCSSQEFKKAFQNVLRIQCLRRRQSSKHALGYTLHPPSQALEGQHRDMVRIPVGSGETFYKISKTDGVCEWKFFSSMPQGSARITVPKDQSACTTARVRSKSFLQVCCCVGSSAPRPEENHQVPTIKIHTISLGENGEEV

[6] = oral bioavailability in rat; type: ADME, organism-based; conditions: in vivo
Summary of the method: (§3)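 In rats, the compound was given at 3 mg/kg iv and 10 mg/kg po. Plasma AUC was measured for each route, with oral bioavailability and plasma half-life derived from the plasma profiles.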

Rattus norvegicus [7] = species: Rattus norvegicus; assay: Inhibition of phenylephrine induced contraction of the rat prostate.; type: functional, Prostate gland
Summary of the method: (§4)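 In rats, phenylephrine-induced contraction of the prostate was measured in vivo. Antagonist potency is expressed as AD₅₀ in µg/kg. Duration of action is given in hours.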

Mu-type opioid receptor = Mu-type opioid receptor (Homo sapiens, UniProt P35372); assay: Binding affinity against opioid receptor using [3H]-DAMGO as radioligand.
[8] = Plasma half life in rat; type: ADME, organism-based; summary of the method: as §3
Rattus norvegicus [9] = species: Rattus norvegicus; assay: Duration of action in rat.; type: ADME, organism-based; conditions: in vivo; summary of the method: as §4
[10] = oral bioavailability in dog; type: ADME, organism-based, Canis lupus familiaris; conditions: in vivo
[11] = Plasma half life in dog; type: ADME, organism-based, Canis lupus familiaris
[12] = molecular target: Adrenergic receptor alpha-1 (Rattus norvegicus) (UniProt P15823+P23944+P43140); assay: as §2; type: protein assay
Adrenergic receptor alpha-1 (Rattus norvegicus), sequence (P15823 whole entry, looked up, one chain of several): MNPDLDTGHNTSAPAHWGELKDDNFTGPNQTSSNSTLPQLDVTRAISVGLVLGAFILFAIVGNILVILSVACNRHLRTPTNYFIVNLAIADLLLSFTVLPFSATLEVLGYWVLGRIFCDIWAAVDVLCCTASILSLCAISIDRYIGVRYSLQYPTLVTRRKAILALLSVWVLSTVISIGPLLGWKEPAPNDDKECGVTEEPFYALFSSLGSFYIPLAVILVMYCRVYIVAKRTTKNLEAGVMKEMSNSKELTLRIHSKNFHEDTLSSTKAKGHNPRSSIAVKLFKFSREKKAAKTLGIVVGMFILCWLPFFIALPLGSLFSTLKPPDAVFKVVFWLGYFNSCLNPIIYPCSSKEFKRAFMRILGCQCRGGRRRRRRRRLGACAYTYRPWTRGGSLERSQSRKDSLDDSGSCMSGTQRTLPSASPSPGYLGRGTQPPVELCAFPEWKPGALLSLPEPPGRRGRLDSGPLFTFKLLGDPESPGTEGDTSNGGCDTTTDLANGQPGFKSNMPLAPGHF
Adrenergic receptor alpha-1 (Rattus norvegicus), sequence (P23944 whole entry, looked up, one chain of several): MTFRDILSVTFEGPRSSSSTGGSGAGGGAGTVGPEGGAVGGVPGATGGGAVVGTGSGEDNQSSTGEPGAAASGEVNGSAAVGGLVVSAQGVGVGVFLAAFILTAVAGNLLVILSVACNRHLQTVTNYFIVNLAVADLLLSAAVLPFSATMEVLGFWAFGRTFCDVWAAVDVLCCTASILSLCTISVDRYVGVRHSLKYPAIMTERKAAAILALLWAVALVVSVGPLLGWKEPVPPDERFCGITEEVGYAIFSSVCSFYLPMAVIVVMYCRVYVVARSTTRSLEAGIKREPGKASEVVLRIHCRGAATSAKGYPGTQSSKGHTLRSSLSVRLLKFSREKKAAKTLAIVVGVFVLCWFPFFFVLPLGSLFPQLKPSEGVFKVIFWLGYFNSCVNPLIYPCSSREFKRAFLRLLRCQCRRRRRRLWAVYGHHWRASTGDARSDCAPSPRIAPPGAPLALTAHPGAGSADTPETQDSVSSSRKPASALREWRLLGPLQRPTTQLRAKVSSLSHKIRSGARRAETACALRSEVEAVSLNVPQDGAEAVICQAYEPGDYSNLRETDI

Mu-type opioid receptor, sequence (P35372 whole entry): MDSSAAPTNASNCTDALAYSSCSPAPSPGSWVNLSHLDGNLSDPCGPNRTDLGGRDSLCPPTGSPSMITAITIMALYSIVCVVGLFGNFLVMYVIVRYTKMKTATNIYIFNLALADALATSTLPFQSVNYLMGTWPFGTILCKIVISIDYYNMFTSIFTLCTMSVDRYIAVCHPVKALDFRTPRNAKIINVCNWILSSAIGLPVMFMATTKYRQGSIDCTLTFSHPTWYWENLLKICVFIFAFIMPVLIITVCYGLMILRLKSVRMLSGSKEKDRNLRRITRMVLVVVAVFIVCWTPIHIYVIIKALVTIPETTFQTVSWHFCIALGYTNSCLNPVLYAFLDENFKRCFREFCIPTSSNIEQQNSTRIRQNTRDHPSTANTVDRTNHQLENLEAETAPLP

Compound | Ki [1] | Ki [2] | Fold selectivity [3] | Ki [4] | further results
COC(=O)C1=C(C)NC(=O)N(C(=O)NCCCN2CCN(c3ccccc3Cl)CC2)C1c1ccc(F)c(F)c1 (configuration not stated) | 14 nM | 15 nM | > 190 | 0.2 nM | 
CCC1=C(C(=O)OC)C(c2ccc(F)cc2F)N(C(=O)NCCCN2CCN(c3ccccc3C(N)=O)CC2)C(=O)N1 (configuration not stated) | 91 nM | 32 nM | > 1900 | 0.1 nM | 
COCC1=C(C(=O)OC)C(c2ccc(F)c(F)c2)N(C(=O)NCCCN2CCN(c3ccccc3C(N)=O)CC2)C(=O)N1 (configuration not stated) | 140 nM | 100 nM | > 4500 | 0.1 nM | 
COC(=O)C1=C(C)NC(=O)N(C(=O)NCCCN2CCN(c3ccccc3C(N)=O)CC2)C1c1cc(F)c(F)c(F)c1 (configuration not stated) | 140 nM | 58 nM | > 430 | 0.3 nM | 
COC(=O)C1=C(C)NC(=O)N(C(=O)NCCCN2CCN(c3ccccc3[N+](=O)[O-])C[C@@H]2C)C1c1ccc(F)c(F)c1 (some centres not stated) | 34 nM | 49 nM | > 17000 | 0.02 nM | 
COC(=O)C1=C(C)NC(=O)N(C(=O)NCCCN2CCN(c3ccccc3C(N)=O)CC2)C1c1ccc(F)c(F)c1 (configuration not stated) | 250 nM and 310 nM | 190 nM and 135 nM | > 3000 | 0.12 nM and 0.26 nM | Kb [5]: 0.3 nM; bioavailability [6]: 13%; AD50 (Rattus norvegicus [7]): 0.022 mg/kg; Ki (Mu-type opioid receptor): > 30000 nM; half-life [8]: 2 h; Duration of action (Rattus norvegicus [9]): > 4 h; bioavailability [10]: 4%; half-life [11]: 2.4 h
COC(=O)C1=C(C)NC(=O)N(C(=O)NCCCN2CCN(c3ccccc3C)CC2)C1c1ccc(F)c(F)c1 (configuration not stated) | 9.8 nM | 17 nM | > 110 | 0.3 nM | 
CCOc1ccccc1N1CCN(CCCNC(=O)N2C(=O)NC(C)=C(C(=O)OC)C2c2ccc(F)c(F)c2)CC1 (configuration not stated) | 14 nM | 8.8 nM | > 210 | 0.1 nM | 
CCC1=C(C(N)=O)C(c2ccc(F)cc2F)N(C(=O)NCCCN2CCN(c3ccccc3C(N)=O)CC2)C(=O)N1 (configuration not stated) | 1100 nM | 720 nM | > 600 | 1.3 nM | 
COC(=O)C1=C(C)NC(=O)N(C(=O)NCCCN2CCN(c3ccccc3C(=O)OC)CC2)C1c1ccc(F)c(F)c1 (configuration not stated) | 30 nM | 25 nM | > 85 | 0.2 nM | 
COCC1=C(C(=O)OC)C(c2cc(F)c(F)cc2F)N(C(=O)NCCCN2CCN(c3ccccc3C(N)=O)CC2)C(=O)N1 (configuration not stated) | 190 nM | 130 nM | > 660 | 0.1 nM | 
COC(=O)C1=C(C)NC(=O)N(C(=O)NCCCN2CCN(c3cccc([N+](=O)[O-])c3)CC2)C1c1ccc(F)c(F)c1 (configuration not stated) | 340 nM | 150 nM | > 40 | 12 nM | 
CCC1=C(C(N)=O)C(c2ccc(F)c(F)c2)N(C(=O)NCCCN2CCC(C(=O)OC)(c3ccccc3)CC2)C(=O)N1 (configuration not stated) |  |  | > 3200 |  | Kb [5]: 0.4 nM; Kb [12]: > 1000 nM; AD50 (Rattus norvegicus [7]): 0.02 mg/kg; Duration of action (Rattus norvegicus [9]): > 4 h
COC(=O)C1=C(C)NC(=O)N(C(=O)NCCCN2CCN(c3ccccc3[N+](=O)[O-])CC2)C1c1ccc(F)c(F)c1 (configuration not stated) | 32 nM | 23 nM | > 23000 | 0.01 nM | 
COC(=O)C1=C(C)NC(=O)N(C(=O)NCCCN2CCN(c3ccccc3)CC2)C1c1ccc(F)c(F)c1 (configuration not stated) | 21 nM | 7.5 nM | > 55 | 0.2 nM | 
COC(=O)C1=C(C)NC(=O)N(C(=O)NCCCN2CCN(c3ccc(OC)cc3)CC2)C1c1ccc(F)c(F)c1 (configuration not stated) | 480 nM | 410 nM | > 15 | 14 nM | 
COC(=O)C1=C(C)NC(=O)N(C(=O)NCCCN2CCN(c3ccccc3O)CC2)C1c1ccc(F)c(F)c1 (configuration not stated) | 31 nM | 16 nM | > 65 | 0.6 nM | 
COC(=O)C1=C(C)NC(=O)N(C(=O)NCCCN2CCN(c3cccc(Cl)c3)CC2)C1c1ccc(F)c(F)c1 (configuration not stated) | 37 nM | 8.4 nM | > 195 | 0.7 nM | 
CC(=O)C1=C(C)NC(=O)N(C(=O)NCCCN2CCN(c3ccccc3C(N)=O)CC2)C1c1cc(F)c(F)c(F)c1 (configuration not stated) | 390 nM | 220 nM | > 160 | 0.4 nM | 
COC(=O)C1=C(C)NC(=O)N(C(=O)NCCCN2CCN(c3ccc(Cl)cc3)CC2)C1c1ccc(F)c(F)c1 (configuration not stated) | 52 nM | 17 nM | > 65 | 0.8 nM | 
CC(=O)C1=C(C)NC(=O)N(C(=O)NCCCN2CCN(c3ccccc3C(N)=O)CC2)C1c1ccc(F)c(F)c1 (configuration not stated) | 290 nM | 170 nM | > 70 | 0.7 nM | 
COC(=O)C1=C(C)NC(=O)N(C(=O)NCCCN2CCN(c3cccc(C(F)(F)F)c3)CC2)C1c1ccc(F)c(F)c1 (configuration not stated) | 120 nM | 43 nM | > 60 | 4.9 nM | 
COC(=O)C1=C(C)NC(=O)N(C(=O)NCCCN2CCN(c3ccccc3C#N)CC2)C1c1ccc(F)c(F)c1 (configuration not stated) | 12 nM and 15 nM | 15 nM | > 1300 | 0.1 nM and 0.08 nM | 
COC(=O)C1=C(C)NC(=O)N(C(=O)NCCCN2CCN(c3ccc(OC)cc3C)CC2)C1c1ccc(F)c(F)c1 (configuration not stated) | 610 nM | 510 nM | > 20 | 16 nM | 
COC(=O)C1=C(C)NC(=O)N(C(=O)NCCCN2CCN(c3ccccc3[N+](=O)[O-])C[C@H]2C)C1c1ccc(F)c(F)c1 (some centres not stated) | 28 nM | 13 nM | > 1600 | 0.05 nM | 
COC(=O)C1=C(C)NC(=O)N(C(=O)NCCCN2CCN(c3ccc(C(C)=O)cc3)CC2)C1c1ccc(F)c(F)c1 (configuration not stated) | 1800 nM | 1300 nM | > 2 | 430 nM | 
COC(=O)C1=C(C)NC(=O)N(C(=O)NCCCN2CCN(c3ccccc3OC)CC2)C1c1ccc(F)c(F)c1 (configuration not stated) | 31 nM | 18 nM | > 360 | 0.1 nM | 
